Assay results: ChEMBL document CHEMBL4819109, “Discovery of boronic acid-based potent activators of tumor pyruvate kinase M2 and development of gastroretentive nanoformulation for oral dosing” (Bioorg Med Chem Lett, 2021)
Activity calls are given as the source filed them. No cut-off for these calls is given here.

Assays:
MDA-MB-231 = assay: Growth inhibition of human MDA-MB-231 cells by MTT assay; assay type: functional, cell-based
Method in brief: (§1)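 Cells were treated with varying compound concentrations and viability was read by MTT assay. IC50 values are reported ± error. Normal fibroblasts were tested alongside.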

[1] = Growth inhibition of human BCL2 Jurkat cells by MTT assay; assay type: functional; method in brief: as §1
COLO 201 = assay: Growth inhibition of human Colo-201 cells by MTT assay; assay type: functional, cell-based; method in brief: as §1
[2] = Growth inhibition of human Mesenchymal stem cells by MTT assay; assay type: tissue-based; method in brief: as §1
MCF7 [3] = assay: Induction of apoptosis in human MCF7 cells assessed as late apoptotic cells at 100 nM incubated for 48 hrs by AnnexinV/PI staining based flow cytometry; assay type: functional
Pyruvate kinase PKM [4] = molecular target: T1, Pyruvate kinase PKM (Homo sapiens, UniProt P14618); assay: Activation of PKM2 (unknown origin) by pyruvate kinase-lactate dehydrogenase coupled assay
Target sequence in this assay (P14618 whole entry): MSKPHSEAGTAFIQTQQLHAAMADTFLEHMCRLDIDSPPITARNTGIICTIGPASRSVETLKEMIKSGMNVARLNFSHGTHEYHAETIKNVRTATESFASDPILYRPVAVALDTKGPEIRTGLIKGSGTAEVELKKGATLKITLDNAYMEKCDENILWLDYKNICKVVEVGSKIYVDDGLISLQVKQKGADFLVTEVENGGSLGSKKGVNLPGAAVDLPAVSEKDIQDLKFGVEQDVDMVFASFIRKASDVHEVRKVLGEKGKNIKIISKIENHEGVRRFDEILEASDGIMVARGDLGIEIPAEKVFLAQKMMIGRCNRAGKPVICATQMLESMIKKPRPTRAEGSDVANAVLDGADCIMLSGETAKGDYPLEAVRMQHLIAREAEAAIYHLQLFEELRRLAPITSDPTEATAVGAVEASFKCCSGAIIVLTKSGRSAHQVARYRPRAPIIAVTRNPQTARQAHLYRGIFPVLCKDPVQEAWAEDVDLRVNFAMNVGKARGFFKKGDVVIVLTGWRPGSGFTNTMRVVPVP

MCF7 [5] = assay: Growth inhibition of human MCF7 cells by MTT assay; assay type: functional, cell-based; method in brief: as §1
MCF7 [6] = assay: Induction of apoptosis in human MCF7 cells assessed as early apoptotic cells at 100 nM incubated for 48 hrs by AnnexinV/PI staining based flow cytometry; assay type: functional
MCF7 [7] = assay: Induction of apoptosis in human MCF7 cells assessed as necrotic cells at 100 nM incubated for 48 hrs by AnnexinV/PI staining based flow cytometry; assay type: functional
Pyruvate kinase PKM [8] = molecular target: T1, Pyruvate kinase PKM; assay: Activation of […] in human MCF7 cells assessed as increase in tetramer formation at 100 nM measured after 48 hrs by DSS cross linker assay; assay type: cell-based; settings: filed as activator
Method in brief: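 MCF-7 cells exposed to 100 nM for 48 h, then cross-linked with disuccinimidyl suberate (DSS). Tetrameric PKM2 was read as the 250 kDa band and compared with untreated MCF-7 control cells.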
Target sequence in this assay (P14618 2-531 limits assumed): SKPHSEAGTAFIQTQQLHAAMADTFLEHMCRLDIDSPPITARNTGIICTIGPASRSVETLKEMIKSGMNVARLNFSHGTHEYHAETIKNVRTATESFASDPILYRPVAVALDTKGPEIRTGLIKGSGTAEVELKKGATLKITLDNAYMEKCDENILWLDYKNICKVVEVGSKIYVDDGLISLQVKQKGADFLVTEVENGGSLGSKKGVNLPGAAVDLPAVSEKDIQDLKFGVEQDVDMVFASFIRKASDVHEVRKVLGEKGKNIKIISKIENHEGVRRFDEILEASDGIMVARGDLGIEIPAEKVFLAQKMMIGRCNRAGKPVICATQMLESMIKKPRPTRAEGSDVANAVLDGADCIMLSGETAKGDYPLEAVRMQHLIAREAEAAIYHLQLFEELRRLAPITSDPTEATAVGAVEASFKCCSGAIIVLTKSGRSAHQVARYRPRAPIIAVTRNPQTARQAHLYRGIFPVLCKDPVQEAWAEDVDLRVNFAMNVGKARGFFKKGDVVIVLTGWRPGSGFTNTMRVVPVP

MCF7 [9] = assay: Induction of apoptosis in human MCF7 cells assessed as viable cells at 100 nM incubated for 48 hrs by AnnexinV/PI staining based flow cytometry; assay type: functional; settings: read-out: Activity
Pyruvate kinase PKM [10] = molecular target: T1, Pyruvate kinase PKM; assay: Activation of PKM2 (unknown origin) assessed as increase in tetramer formation by measuring scattering by Dynamic Light Scattering assay; settings: filed as activator
Target sequence in this assay (P14618 2-531 limits assumed): as above

Row | IC50 (MDA-MB-231) [µM] | IC50 (COLO 201) [µM] | EC50 (Pyruvate kinase PKM [4]) [µM] | IC50 (MCF7 [5]) [µM] | Activity (Pyruvate kinase PKM [8]) | Activity (Pyruvate kinase PKM [10]) | Compound | IC50 [1] [µM] | IC50 [2] [µM] | Activity (MCF7 [3]) [%] | Activity (MCF7 [6]) [%] | Activity (MCF7 [7]) [%] | viability at 0.1 µM (MCF7 [9]) [%]
1 | 1.3 | 0.8 |  |  |  |  | COc1cccc2c1C(=O)c1c(O)c3c(c(O)c1C2=O)C[C@@](O)(C(=O)CO)C[C@@H]3O[C@H]1C[C@H](N)[C@H](O)[C@H](C)O1 [DOXORUBICIN] | 3.03 | 2.37 |  |  |  | 
2 | 34.9 | 3.75 | 5.69 | 0.08 | Active | Active | CCOC(=O)/C(=C\c1ccc(B(O)O)cc1)C(=O)c1sc(Nc2ccc(Cl)cc2)nc1N(C)C | 2.82 | 23.9 | 23.5 | 8.81 | 22.37 | 45.3
3 | 36.6 | 5.58 | 6.11 | 2.71 |  |  | CCOC(=O)/C(=C\c1ccc(B(O)O)cc1)C(=O)c1sc(Nc2ccc(F)cc2)nc1-c1ccccc1 | 0.09 | 29.4 |  |  |  | 
4 | 58.7 | 5.5 | 8.17 | 2.72 |  |  | CCOC(=O)/C(=C\c1ccc(B(O)O)cc1)C(=O)c1sc(Nc2ccc(OC)cc2)nc1N(C)C | 0.57 | 25.8 |  |  |  | 
5 | 38 | 2.81 | 7.15 | 1.5 |  |  | CCOC(=O)/C(=C\c1ccc(B(O)O)cc1)C(=O)c1sc(Nc2ccccc2)nc1N(C)C | 6.36 | 40.6 |  |  |  | 
